From ChEMBL document CHEMBL1157043, “An eco-friendly synthesis and antimicrobial activities of dihydro-2H-benzo- and naphtho-1,3-oxazine derivatives” (Eur J Med Chem, 2010)
≈ marks a conversion by molar mass, not a printed value.

Tests used:
Candida albicans = assay: Antimicrobial activity against Candida albicans after 24 hrs; format: functional
Summary of the method: (§1)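 Broth microdilution per NCCLS guidelines in MOPS-buffered RPMI 1640. Starting inoculum was 1-5 × 10^3 cfu/mL, and plates were incubated at 35 °C. MIC was read spectrophotometrically at 492 nm after 24–48 h for yeasts and 72–96 h for mycelial fungi.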

Cryptococcus neoformans = assay: Antimicrobial activity against Cryptococcus neoformans after 24 hrs; format: functional; summary of the method: as §1
Sporothrix schenckii = assay: Antimicrobial activity against Sporothrix schenckii after 24 hrs; format: functional; summary of the method: as §1
Candida parapsilosis = assay: Antimicrobial activity against Candida parapsilosis ATCC 22019 after 24 hrs; format: functional; details: Lodderomyces parapsilosis, ATCC 22019, 24 h; summary of the method: as §1
Klebsiella pneumoniae = assay: Antimicrobial activity against Klebsiella pneumoniae after 24 hrs; format: functional
Summary of the method: (§2)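 NCCLS microdilution in Mueller Hinton broth. Strains were grown 24 h on nutrient agar at 37 °C, suspended at about 1.0–2.0 × 10^7 cells/mL (McFarland-matched) in saline with 0.05% Tween 20, then diluted 100 µL into 10 mL medium. Compounds were taken from a 1 mg/mL DMSO stock as twofold dilutions, top final 50 µg/mL. Incubation was 35 °C in a moist, dark chamber, and MIC was read spectrophotometrically at 24 h.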

Escherichia coli = assay: Antimicrobial activity against Escherichia coli after 24 hrs; format: functional; summary of the method: as §2
Pseudomonas aeruginosa = assay: Antimicrobial activity against Pseudomonas aeruginosa after 24 hrs; format: functional; summary of the method: as §2
Staphylococcus aureus = assay: Antimicrobial activity against Staphylococcus aureus after 24 hrs; format: functional; summary of the method: as §2
Aspergillus fumigatus = assay: Antimicrobial activity against Aspergillus fumigatus after 72 to 96 hrs
[1] = tested on: Trichophyton mentagrophytes; assay: Antimicrobial activity against Trichophyton mentagrophytes after 72 to 96 hrs

Molecule | MIC (Candida albicans) [µg/mL] | MIC (Cryptococcus neoformans) [µg/mL] | MIC (Sporothrix schenckii) [µg/mL] | MIC (Candida parapsilosis) [µg/mL] | MIC (Klebsiella pneumoniae) [µg/mL] | MIC (Escherichia coli) [µg/mL] | MIC (Pseudomonas aeruginosa) [µg/mL] | MIC (Staphylococcus aureus) [µg/mL] | MIC (Aspergillus fumigatus) [µg/mL] | MIC [1] [µg/mL]
Clc1cc(Cl)c(N2COc3ccc4ccccc4c3C2)c(Cl)c1 | > 50 | > 50 | > 50 | > 50 | > 50 | > 50 | > 50 | > 50 | > 50 | 50 (≈ 137 µM)
c1ccc2c(c1)CN(C1CCCCC1)CO2 | > 50 | > 50 | > 50 | > 50 | > 50 | > 50 | > 50 | > 50 | > 50 | 50 (≈ 230 µM)
CCCCN1COc2ccccc2C1 | > 50 | > 50 | 50 (≈ 261 µM) | > 50 | > 50 | 50 (≈ 261 µM) | > 50 | > 50 | > 50 | 50 (≈ 261 µM)
Clc1ccc2c(c1)CN(c1ccccc1)CO2 | 50 (≈ 203 µM) | 50 (≈ 203 µM) | 6.25 (≈ 25.4 µM) | 50 (≈ 203 µM) | 50 (≈ 203 µM) | 12.5 (≈ 50.9 µM) | > 50 | 25 (≈ 102 µM) | 25 (≈ 102 µM) | 12.5 (≈ 50.9 µM)
CC(=O)N1CCN(c2ccc(OCC3COC(Cn4ccnc4)(c4ccc(Cl)cc4Cl)O3)cc2)CC1 (stereo not given) [KETOCONAZOLE] | 0.002 (≈ 0.00376 µM) | 0.001 (≈ 0.00188 µM) | 0.031 (≈ 0.0583 µM) | 0.031 (≈ 0.0583 µM) |  |  |  |  | 2 (≈ 3.76 µM) | 4 (≈ 7.53 µM)
c1ccc2c(c1)CN(CCN1COc3ccccc3C1)CO2 | > 50 | 50 (≈ 169 µM) | 25 (≈ 84.4 µM) | > 50 | > 50 | > 50 | > 50 | > 50 | 50 (≈ 169 µM) | 25 (≈ 84.4 µM)
CCCCN1COc2ccc(Cl)cc2C1 | > 50 | > 50 | 25 (≈ 111 µM) | > 50 | > 50 | > 50 | > 50 | > 50 | > 50 | 50 (≈ 222 µM)
CC1(C)S[C@@H]2[C@H](NC(=O)[C@H](N)c3ccccc3)C(=O)N2[C@H]1C(=O)O [AMPICILLIN] |  |  |  |  | 0.39 (≈ 1.12 µM) | 50 (≈ 143 µM) | 50 (≈ 143 µM) | 0.19 (≈ 0.544 µM) |  | 
Clc1ccc(N2COc3ccc4ccccc4c3C2)c(Cl)c1 | > 50 | > 50 | > 50 | > 50 | > 50 | > 50 | > 50 | > 50 | > 50 | 50 (≈ 151 µM)
Cc1ccc2c(c1)CN(c1ccccc1Cl)CO2 | 50 (≈ 193 µM) | 25 (≈ 96.3 µM) | 12.5 (≈ 48.1 µM) | 50 (≈ 193 µM) | > 50 | 50 (≈ 193 µM) | 50 (≈ 193 µM) | > 50 | 50 (≈ 193 µM) | 12.5 (≈ 48.1 µM)
OC(Cn1cncn1)(Cn1cncn1)c1ccc(F)cc1F [FLUCONAZOLE] | 0.5 (≈ 1.63 µM) | 1 (≈ 3.27 µM) | 2 (≈ 6.53 µM) | 1 (≈ 3.27 µM) |  |  |  |  | 2 (≈ 6.53 µM) | 1 (≈ 3.27 µM)
Cc1ccc2c(c1)CN(CCN1COc3ccc(C)cc3C1)CO2 | 50 (≈ 154 µM) | 50 (≈ 154 µM) | 12.5 (≈ 38.5 µM) | 50 (≈ 154 µM) | > 50 | > 50 | > 50 | > 50 | 50 (≈ 154 µM) | 25 (≈ 77.1 µM)
c1ccc2c3c(ccc2c1)OCN(C1CCCCC1)C3 | 50 (≈ 187 µM) | 50 (≈ 187 µM) | 50 (≈ 187 µM) | > 50 | > 50 | > 50 | > 50 | > 50 | > 50 | 25 (≈ 93.5 µM)
Brc1ccc(N2COc3ccc4ccccc4c3C2)cc1 | > 50 | 50 (≈ 147 µM) | 50 (≈ 147 µM) | > 50 | > 50 | > 50 | 50 (≈ 147 µM) | > 50 | > 50 | 50 (≈ 147 µM)
c1ccc(N2COc3c(ccc4ccccc34)C2)cc1 | > 50 | > 50 | > 50 | > 50 | > 50 | > 50 | > 50 | > 50 | > 50 | > 50
Cc1cccc2c1OCN(c1ccccc1)C2 | 50 (≈ 222 µM) | > 50 | 25 (≈ 111 µM) | 50 (≈ 222 µM) | > 50 | 25 (≈ 111 µM) | > 50 | 50 (≈ 222 µM) | 50 (≈ 222 µM) | 25 (≈ 111 µM)
Cc1ccc(N2COc3ccc(Cl)cc3C2)cc1 | 25 (≈ 96.3 µM) | 50 (≈ 193 µM) | 6.25 (≈ 24.1 µM) | 25 (≈ 96.3 µM) | 25 (≈ 96.3 µM) | 6.25 (≈ 24.1 µM) | > 50 | 12.5 (≈ 48.1 µM) | 25 (≈ 96.3 µM) | 12.5 (≈ 48.1 µM)
Cc1ccc(N2COc3ccc(C)cc3C2)cc1 | 50 (≈ 209 µM) | 50 (≈ 209 µM) | 12.5 (≈ 52.2 µM) | 50 (≈ 209 µM) | 50 (≈ 209 µM) | 25 (≈ 104 µM) | > 50 | 25 (≈ 104 µM) | 50 (≈ 209 µM) | 12.5 (≈ 52.2 µM)
c1ccc(N2COc3ccc4ccccc4c3C2)cc1 | 50 (≈ 191 µM) | > 50 | 25 (≈ 95.7 µM) | > 50 | > 50 | 50 (≈ 191 µM) | 50 (≈ 191 µM) | > 50 | > 50 | > 50
CCCCN1COc2ccc3ccccc3c2C1 | > 50 | 50 (≈ 207 µM) | 50 (≈ 207 µM) | > 50 | > 50 | > 50 | > 50 | > 50 | > 50 | 25 (≈ 104 µM)
c1ccc(N2COc3ccccc3C2)cc1 | > 50 | > 50 | 25 (≈ 118 µM) | 50 (≈ 237 µM) | > 50 | 50 (≈ 237 µM) | > 50 | > 50 | 50 (≈ 237 µM) | 25 (≈ 118 µM)
Cc1ccc2c(c1)CN(c1ccccc1)CO2 | > 50 | > 50 | 12.5 (≈ 55.5 µM) | 50 (≈ 222 µM) | 50 (≈ 222 µM) | 25 (≈ 111 µM) | > 50 | 50 (≈ 222 µM) | 50 (≈ 222 µM) | 25 (≈ 111 µM)
GENTAMICIN |  |  |  |  | 0.78 | 0.78 | 0.78 | 0.39 |  | 
Clc1ccc(Cl)c(N2COc3ccc4ccccc4c3C2)c1 | > 50 | > 50 | > 50 | > 50 | > 50 | 50 (≈ 151 µM) | > 50 | > 50 | > 50 | 50 (≈ 151 µM)
c1ccc(CN2COc3ccc4ccccc4c3C2)cc1 | > 50 | > 50 | 50 (≈ 182 µM) | > 50 | > 50 | > 50 | > 50 | > 50 | > 50 | 50 (≈ 182 µM)
Fc1ccc(N2COc3ccc4ccccc4c3C2)cc1 | > 50 | 50 (≈ 179 µM) | 50 (≈ 179 µM) | > 50 | 50 (≈ 179 µM) | > 50 | 50 (≈ 179 µM) | > 50 | > 50 | 25 (≈ 89.5 µM)
